Broadly, the IC50 is the concentration needed to halve the response being measured. High values mean lower potency, low ones higher potency. In general, IC25 refers to the concentration at which the effect reaches the 25% level. Higher therefore signals weaker potency.

For assay [1], the target named is T1, Phosphodiesterase 3 (Homo sapiens, UniProt Q14432+Q13370). Kind of assay: In vitro inhibition of cyclic AMP phosphodiesterase from human platelets.
The species entered for assay [2] is Rattus norvegicus. Put plainly: Inhibition of rat heart cAMP phosphodiesterase.
The next assay is filed under the species Homo sapiens. Kind of assay: Inhibition of ADP-induced platelet aggregation. It counts as functional. The method, boiled down:
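Human citrated PRP (200g, 15 min, room temperature), aspirin-free donors. Compound in DMF or Me2SO preincubated 5 min with stirred PRP at 37 °C. Aggregation induced by 5 μM ADP, followed turbidimetrically. Repeated at least twice with different donors; IC50 graphical.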

For assay [3], the target named is T1, Phosphodiesterase 3. Put plainly: Inhibition of human platelet cAMP phosphodiesterase at 10e-4 M.
Assay [4] is filed under the species Rattus norvegicus. Kind of assay: Inhibition of rat heart cAMP phosphodiesterase (weak partial inhibition).

On to `COc1ccc2nc(O)sc2c1`, for which the half-inhibitory concentration (IC50) at Phosphodiesterase 3 [1] was determined as 21000 nM.
For `CN(C(=O)CCCOc1ccc2c(c1)CCC(=O)N2)C1CCCCC1`, at Phosphodiesterase 3 [1], the concentration for half-maximal inhibition (IC50) is 1350 nM. In the assay filed under Rattus norvegicus [2], this compound yielded an IC25 of 1500 nM.
In the case of `CN(C(=O)CCCOc1ccc2[nH]c(=O)ccc2c1)C1CCCCC1` [CILOSTAMIDE], it took 1900 nM to reach half-maximal inhibition in the assay filed under Homo sapiens (IC50). The IC25 in the assay listed under Rattus norvegicus [2] turned out to be 700 nM.
In turn, `COc1ccc2c(c1)COC(=O)N2` registered a 50% inhibitory concentration (IC50) at Phosphodiesterase 3 [1] of 100000 nM.
In turn, `CN(C(=O)CCCOc1ccc2c(c1)CNC(=O)N2)C1CCCCC1` displayed a 50% inhibitory concentration (IC50) against Phosphodiesterase 3 [1] of 1300 nM. The compound further registered an IC25 in the assay filed under Rattus norvegicus [2] of 880 nM.
At Phosphodiesterase 3 [1], `COc1ccc2c(c1)CSC(=O)N2` had an IC50 of 13000 nM.
For the compound `CN(C(=O)CCCOc1ccc2[nH]c(=O)oc(=O)c2c1)C1CCCCC1`, the IC50 against Phosphodiesterase 3 [1] amounted to 4400 nM. The compound further registered an IC25 in the assay filed under Rattus norvegicus [2] of more than 30000 nM.
`CN(C(=O)CCCOc1ccc2c(c1)CSC(=O)N2)C1CCCCC1` returned a 50% inhibitory concentration (IC50) at Phosphodiesterase 3 [1] of 190 nM. In the assay listed under Rattus norvegicus [2], this compound showed a 25% effect concentration (IC25) of 380 nM.
Turning to `CCCCCCOc1ccc2c(c1)CN1CC(=O)NC1=N2`, the half-maximal inhibitory concentration (IC50) in the assay listed under Homo sapiens worked out at 62000 nM; against Phosphodiesterase 3 [1], 290 nM. This compound also showed an IC25 in the assay listed under Rattus norvegicus [2] of 320 nM.
Turning to `COc1ccc2c(c1)CN1CC(=O)NC1=N2`, the IC50 in the assay listed under Homo sapiens came to 4000 nM; against Phosphodiesterase 3 [1], 1500 nM.
As for `CN(C(=O)CCCOc1ccc2[nH]c(=O)[nH]c(=O)c2c1)C1CCCCC1`, the IC50 at Phosphodiesterase 3 [1] is 1150 nM. In addition, the 25% effect concentration (IC25) in the assay listed under Rattus norvegicus [2] came to 1300 nM.
On Phosphodiesterase 3 [1], `CN(C(=O)CCCOc1ccc2c(c1)C(=O)NCC(=O)N2)C1CCCCC1` showed a 50% inhibitory concentration (IC50) of 3600 nM. Further, the concentration for an effect of 25% (IC25) in the assay filed under Rattus norvegicus [2] stood at 50000 nM.
With `CN(C(=O)CCCOc1ccc2c(c1)CN1CC(=O)NC1=N2)C1CCCCC1` [LIXAZINONE], the IC50 in the assay listed under Homo sapiens worked out at 110 nM; against Phosphodiesterase 3 [1], 10 nM. In the assay filed under Rattus norvegicus [2], this compound registered a concentration for an effect of 25% (IC25) of 600 nM.
Compound `CN(C(=O)CCCOc1ccc2nc(O)sc2c1)C1CCCCC1` returned a half-maximal inhibitory concentration (IC50) against Phosphodiesterase 3 [1] of 10000 nM. The compound also registered a concentration for an effect of 25% (IC25) in the assay listed under Rattus norvegicus [2] of more than 10000 nM.
In the same order, the values of `CN(C(=O)CCCOc1ccc2c(c1)OCC(=O)N2)C1CCCCC1` are 3400 nM and 1300 nM.
With `CN(C(=O)CCCOc1ccc2c(c1)COC(=O)N2)C1CCCCC1`, on Phosphodiesterase 3 [1], the concentration for half-maximal inhibition (IC50) amounted to 1150 nM. The compound further returned an IC25 in the assay filed under Rattus norvegicus [2] of 1000 nM.
Take `COc1ccc2c(c1)CNC(=O)N2`: the half-maximal inhibitory concentration (IC50) against Phosphodiesterase 3 [3] amounted to 35000 nM.
The compound `O=C1CN2Cc3c(ccc(Cl)c3Cl)N=C2N1` [ANAGRELIDE] showed an IC25 in the assay listed under Rattus norvegicus [4] of more than 100000 nM. In the assay filed under Homo sapiens, the half-inhibitory concentration (IC50) was 2600 nM.
On to `CN(C(=O)CCCOc1ccc2c(c1)SCC(=O)N2)C1CCCCC1`, for which the half-inhibitory concentration (IC50) at Phosphodiesterase 3 [1] stood at 1800 nM. Besides, in the assay filed under Rattus norvegicus [2], the IC25 is 1400 nM.

These data come from ChEMBL document CHEMBL1123669 (J Med Chem, 1987).
